The values that follow come from ChEMBL document CHEMBL1141882, “Synthesis and biological testing of purine derivatives as potential ATP-competitive kinase inhibitors” (J Med Chem, 2005).

The target of experiment [1] is Mitogen-activated protein kinase 10 (Rattus norvegicus) (UniProt P49187). The experiment can be described thus: Inhibition of rat c-Jun N-terminal kinase-3 at 30 uM. Put shortly: (§1)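 Kinase activity assayed with ATP at 100 µM, deliberately higher than usual assay ATP levels because the inhibitors are assumed ATP-competitive. Results are reported as percent inhibition of each kinase.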

Experiment [2] deals with RAC-alpha serine/threonine-protein kinase (Homo sapiens) (UniProt P31749). The experiment can be described thus: Inhibition of human Protein kinase B alpha at 30 uM. Put shortly: as §1
Chain of RAC-alpha serine/threonine-protein kinase (Homo sapiens) (P31749 whole entry): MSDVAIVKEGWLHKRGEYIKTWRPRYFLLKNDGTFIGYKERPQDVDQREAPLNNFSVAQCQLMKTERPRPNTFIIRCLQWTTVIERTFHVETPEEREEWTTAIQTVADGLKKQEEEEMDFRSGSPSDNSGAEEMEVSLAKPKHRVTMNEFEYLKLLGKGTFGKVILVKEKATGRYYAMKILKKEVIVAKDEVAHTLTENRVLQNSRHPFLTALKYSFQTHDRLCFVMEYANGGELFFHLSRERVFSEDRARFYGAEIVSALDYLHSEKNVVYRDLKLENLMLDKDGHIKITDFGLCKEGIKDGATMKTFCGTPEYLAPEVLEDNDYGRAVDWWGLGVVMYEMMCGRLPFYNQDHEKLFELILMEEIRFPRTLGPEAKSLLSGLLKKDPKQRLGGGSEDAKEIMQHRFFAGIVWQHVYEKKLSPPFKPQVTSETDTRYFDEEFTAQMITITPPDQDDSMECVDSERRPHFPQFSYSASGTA
Experiment [3] deals with Mitogen-activated protein kinase 14 (Homo sapiens) (UniProt Q16539). The experiment in a line: Inhibition of human stress-activated protein kinase-2 alpha (p38 MAP-kinase) at 30 uM. In a few lines:
as §1

In experiment [4] the target is Dual specificity mitogen-activated protein kinase kinase 1 (Homo sapiens) (UniProt Q02750). The experiment in a line: Inhibition of human Mitogen activated protein kinase kinase 1 (MEK1) at 30 uM. In a few lines:
as §1

Experiment [5] deals with Protein kinase C alpha type (Homo sapiens) (UniProt P17252). The experiment in a line: Inhibition of human Protein kinase C alpha. Details: concentration or dose not given beside the values. As to conditions: concentration not given here.
In experiment [6] the target is cAMP-dependent protein kinase (PKA) (Homo sapiens) (UniProt P22694+P17612+P22612). The experiment can be described thus: Inhibition of human cAMP-dependent protein kinase (PKA). The experiment is classed as protein assay. Details: concentration or dose not given beside the values. As to conditions: concentration not given here.
For experiment [7], the target named is Ca2+/calmodulin-dependent protein kinase II (CaM kinase II) (Rattus norvegicus) (UniProt P11275+P08413+P15791+P11730). The experiment in a line: Inhibition of rat Calcium/calmodulin-dependent protein kinase type II at 30 uM. The experiment is classed as protein assay. In a few lines:
as §1

Experiment [8] deals with Glycogen synthase kinase-3 beta (Homo sapiens) (UniProt P49841). The experiment can be described thus: Inhibition of human Glycogen synthase kinase-3 beta at 30 uM. Put shortly:
as §1

The target of experiment [9] is Mitogen-activated protein kinase 8 (Homo sapiens) (UniProt P45983). The experiment in a line: Inhibition of human c-Jun N-terminal kinase-1 alpha-1 at 30 uM. Put shortly:
as §1

Experiment [10] has as its target Mitogen-activated protein kinase 9 (Homo sapiens) (UniProt P45984). The experiment in a line: Inhibition of human c-Jun N-terminal kinase-2 alpha-2 at 30 uM. In a few lines: as §1
In experiment [11] the target is Mitogen-activated protein kinase 1 (Homo sapiens) (UniProt P28482). The experiment can be described thus: Inhibition of human Mitogen-activated protein kinase 2 at 30 uM. In a few lines: as §1
Chain of Mitogen-activated protein kinase 1 (Homo sapiens) (P28482 whole entry): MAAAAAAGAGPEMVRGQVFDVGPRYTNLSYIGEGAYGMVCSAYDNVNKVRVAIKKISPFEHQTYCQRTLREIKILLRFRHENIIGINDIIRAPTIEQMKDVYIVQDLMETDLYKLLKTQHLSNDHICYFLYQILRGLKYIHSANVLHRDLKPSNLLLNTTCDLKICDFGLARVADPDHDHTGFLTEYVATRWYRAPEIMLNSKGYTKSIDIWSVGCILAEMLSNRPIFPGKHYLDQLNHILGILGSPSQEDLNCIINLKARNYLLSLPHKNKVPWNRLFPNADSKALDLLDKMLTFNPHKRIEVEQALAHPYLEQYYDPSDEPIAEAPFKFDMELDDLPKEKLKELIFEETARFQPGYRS
Experiment [12] addresses Tyrosine-protein kinase Lck (Homo sapiens) (UniProt P06239). The experiment can be described thus: Inhibition of human lymphocyte protein tyrosine kinase Lck at 30 uM. In a few lines:
as §1

Experiment [13] concerns the target RAF proto-oncogene serine/threonine-protein kinase (Homo sapiens) (UniProt P04049). The experiment can be described thus: Inhibition of human RAF proto-oncogene serine/threonine-protein kinase at 30 uM. Put shortly:
as §1

Experiment [14] deals with Rho-associated protein kinase 2 (Homo sapiens) (UniProt O75116). The experiment in a line: Inhibition of human Rho-dependent protein kinase-II at 30 uM.
Chain of Rho-associated protein kinase 2 (Homo sapiens) (O75116 whole entry, looked up): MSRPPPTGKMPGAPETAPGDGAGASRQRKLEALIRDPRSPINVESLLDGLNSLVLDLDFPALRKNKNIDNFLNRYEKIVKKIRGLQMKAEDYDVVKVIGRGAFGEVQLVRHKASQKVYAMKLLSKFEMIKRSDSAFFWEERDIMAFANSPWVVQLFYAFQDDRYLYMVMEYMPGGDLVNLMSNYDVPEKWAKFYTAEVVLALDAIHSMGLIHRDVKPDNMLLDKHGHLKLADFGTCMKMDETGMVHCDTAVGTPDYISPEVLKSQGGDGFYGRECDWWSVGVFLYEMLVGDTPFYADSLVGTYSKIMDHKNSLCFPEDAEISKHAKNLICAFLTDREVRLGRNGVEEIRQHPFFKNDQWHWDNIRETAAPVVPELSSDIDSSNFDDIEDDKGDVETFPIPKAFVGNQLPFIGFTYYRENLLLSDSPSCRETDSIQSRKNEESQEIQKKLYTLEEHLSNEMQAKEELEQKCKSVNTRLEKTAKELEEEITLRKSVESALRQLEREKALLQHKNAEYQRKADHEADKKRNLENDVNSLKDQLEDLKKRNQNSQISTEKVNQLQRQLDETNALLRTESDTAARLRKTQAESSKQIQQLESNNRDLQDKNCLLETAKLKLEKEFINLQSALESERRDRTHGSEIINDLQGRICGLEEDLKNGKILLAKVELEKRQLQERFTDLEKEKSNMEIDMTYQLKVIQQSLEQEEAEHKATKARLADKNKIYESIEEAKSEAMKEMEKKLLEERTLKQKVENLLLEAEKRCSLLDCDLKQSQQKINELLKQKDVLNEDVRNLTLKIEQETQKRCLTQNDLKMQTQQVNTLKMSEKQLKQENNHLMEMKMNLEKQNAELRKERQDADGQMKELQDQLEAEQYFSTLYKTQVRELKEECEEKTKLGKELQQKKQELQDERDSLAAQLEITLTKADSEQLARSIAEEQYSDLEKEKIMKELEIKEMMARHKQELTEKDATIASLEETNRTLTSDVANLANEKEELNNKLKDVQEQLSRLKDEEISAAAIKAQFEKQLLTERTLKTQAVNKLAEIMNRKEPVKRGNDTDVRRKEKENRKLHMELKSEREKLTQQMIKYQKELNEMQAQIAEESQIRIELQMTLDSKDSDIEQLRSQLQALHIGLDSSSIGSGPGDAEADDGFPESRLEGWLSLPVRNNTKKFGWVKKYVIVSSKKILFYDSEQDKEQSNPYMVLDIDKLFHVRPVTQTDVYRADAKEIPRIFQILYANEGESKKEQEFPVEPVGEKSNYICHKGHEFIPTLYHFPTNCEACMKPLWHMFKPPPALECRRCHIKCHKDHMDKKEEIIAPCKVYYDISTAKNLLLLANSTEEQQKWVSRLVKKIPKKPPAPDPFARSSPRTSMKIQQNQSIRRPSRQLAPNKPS

Usually inhibition stands for the drop in the measured response relative to a control, in per cent.

Structures are written as SMILES.

Chain of Mitogen-activated protein kinase 9 (Homo sapiens) (P45984 whole entry, looked up): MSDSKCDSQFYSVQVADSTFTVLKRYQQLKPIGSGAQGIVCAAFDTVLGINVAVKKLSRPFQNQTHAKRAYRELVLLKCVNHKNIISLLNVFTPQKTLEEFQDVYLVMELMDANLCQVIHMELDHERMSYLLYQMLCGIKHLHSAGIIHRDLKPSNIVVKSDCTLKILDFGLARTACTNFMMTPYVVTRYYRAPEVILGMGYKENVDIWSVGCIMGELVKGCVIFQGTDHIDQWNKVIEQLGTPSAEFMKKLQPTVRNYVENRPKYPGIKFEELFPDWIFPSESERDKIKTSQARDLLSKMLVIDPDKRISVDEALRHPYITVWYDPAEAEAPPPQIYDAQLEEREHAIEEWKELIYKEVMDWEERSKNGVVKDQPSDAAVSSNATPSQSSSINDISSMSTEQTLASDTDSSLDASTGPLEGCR
Chain of Glycogen synthase kinase-3 beta (Homo sapiens) (P49841 whole entry, looked up): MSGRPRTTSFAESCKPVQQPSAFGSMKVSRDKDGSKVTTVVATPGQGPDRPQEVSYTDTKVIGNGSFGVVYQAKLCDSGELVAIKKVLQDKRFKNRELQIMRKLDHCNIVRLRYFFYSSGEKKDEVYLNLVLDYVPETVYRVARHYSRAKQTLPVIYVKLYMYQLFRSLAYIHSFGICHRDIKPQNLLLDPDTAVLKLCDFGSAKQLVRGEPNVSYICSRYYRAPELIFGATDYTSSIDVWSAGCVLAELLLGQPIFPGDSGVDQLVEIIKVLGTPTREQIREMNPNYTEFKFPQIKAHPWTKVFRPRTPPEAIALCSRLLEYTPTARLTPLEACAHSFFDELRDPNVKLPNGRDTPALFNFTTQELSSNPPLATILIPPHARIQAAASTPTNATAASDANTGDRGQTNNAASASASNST
Chain of Mitogen-activated protein kinase 8 (Homo sapiens) (P45983 whole entry): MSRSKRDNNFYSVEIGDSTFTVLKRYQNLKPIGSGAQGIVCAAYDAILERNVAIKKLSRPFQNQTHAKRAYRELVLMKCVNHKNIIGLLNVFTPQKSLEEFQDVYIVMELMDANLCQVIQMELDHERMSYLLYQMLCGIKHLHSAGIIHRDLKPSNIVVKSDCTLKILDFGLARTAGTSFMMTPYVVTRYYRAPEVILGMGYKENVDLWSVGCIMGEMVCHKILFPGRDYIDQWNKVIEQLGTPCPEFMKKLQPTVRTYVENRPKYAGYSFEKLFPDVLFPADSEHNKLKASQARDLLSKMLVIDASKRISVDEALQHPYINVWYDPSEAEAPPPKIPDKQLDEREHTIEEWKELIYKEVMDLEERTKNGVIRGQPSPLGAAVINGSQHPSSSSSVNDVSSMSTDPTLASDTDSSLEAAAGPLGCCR
Chain of Mitogen-activated protein kinase 14 (Homo sapiens) (Q16539 whole entry): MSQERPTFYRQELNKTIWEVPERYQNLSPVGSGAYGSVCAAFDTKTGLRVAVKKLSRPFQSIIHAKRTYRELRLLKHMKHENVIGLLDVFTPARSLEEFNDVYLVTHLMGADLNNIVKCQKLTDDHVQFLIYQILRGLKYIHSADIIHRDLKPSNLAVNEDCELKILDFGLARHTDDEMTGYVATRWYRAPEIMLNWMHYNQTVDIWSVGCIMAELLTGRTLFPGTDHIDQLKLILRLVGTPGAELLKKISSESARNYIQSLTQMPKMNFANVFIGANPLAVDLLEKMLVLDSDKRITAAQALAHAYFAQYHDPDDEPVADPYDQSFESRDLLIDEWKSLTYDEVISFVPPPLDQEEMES
Chain of Dual specificity mitogen-activated protein kinase kinase 1 (Homo sapiens) (Q02750 whole entry): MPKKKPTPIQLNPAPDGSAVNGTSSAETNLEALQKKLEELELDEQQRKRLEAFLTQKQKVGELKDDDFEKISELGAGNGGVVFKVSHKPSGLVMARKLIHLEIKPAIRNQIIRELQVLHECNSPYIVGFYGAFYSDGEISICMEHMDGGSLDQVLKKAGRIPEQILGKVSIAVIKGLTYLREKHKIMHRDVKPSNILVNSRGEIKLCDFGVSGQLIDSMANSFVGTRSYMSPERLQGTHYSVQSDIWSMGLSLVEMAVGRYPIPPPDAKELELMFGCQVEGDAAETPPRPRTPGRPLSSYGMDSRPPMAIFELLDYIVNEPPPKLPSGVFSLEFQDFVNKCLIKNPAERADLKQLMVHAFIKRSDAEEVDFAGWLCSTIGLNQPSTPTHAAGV

Consider `Nc1ncnc2c1ncn2Cc1ccccc1`, for which the inhibition in experiment [1] came to 17%; in experiment [2], 0%; in experiment [3], 7%; in experiment [4] it was 7%; in experiment [5] it was 2%; in experiment [6], 1%. Further, the inhibition stood at 0% in [7]; 7% in [8]; 1% in [9]; 0% in [10]; 11% in experiment [11]; 19% in [12]. Besides, the figures for the inhibition in experiment [13] and in [14] were 25% and 5%, respectively.

On to `Fc1ccc(Cn2cnc3c(Cl)ncnc32)cc1`, for which the inhibition in experiment [1] is 20%; in experiment [2], 0%; in experiment [3], 10%; in experiment [4], 1%; in [5], 14%; in experiment [6], 0%. Also, the inhibition in experiment [7] amounted to 0%; in [8], 8%; in experiment [9], 0%; in experiment [10], 0%; in [11], 0%; in experiment [12], 0%. Further, the inhibition in [13] was 4%; in [14], 0%.

As to `Cn1c(-c2ccc(S(C)(=O)=O)cc2)nc2c(Sc3ccccc3)ncnc21`, the inhibition in [1] was 7%; in experiment [2], 14%; in [3] it was 36%; in [4], 4%; in experiment [5], 18%; in experiment [6] it was 11%. Moreover, the inhibition in experiment [7] was found to be 8%; in [8], 0%; in [9], 1%; in experiment [10], 8%; in experiment [11], 3%; in experiment [12] it was 16%. Besides, the inhibition in experiment [13] was 10%; in experiment [14], 5%.

Consider `Fc1ccc(Sc2ncnc3[nH]cnc23)cc1`, for which the inhibition in [1] was found to be 8%; in experiment [2], 0%; in experiment [3], 72%; in [4], 2%; in experiment [5] it was 9%; in experiment [6], 10%. Further, the inhibition was 0% in experiment [7]; 0% in experiment [8]; 0% in experiment [9]; 1% in experiment [10]; 12% in experiment [11]; 13% in [12]. In addition, the figures for the inhibition in experiment [13] and in [14] were 29% and 37%, respectively.

Consider `c1ccc(Cc2[nH]cnc3ncnc2-3)cc1`, for which the inhibition in [1] came out at 30%; in [2] it was 0%; in experiment [3] it was 8%; in experiment [4], 3%; in [5], 7%; in experiment [6], 7%. Also, the inhibition in experiment [7] is 2%; in experiment [8] it was 5%; in experiment [9] it was 0%; in experiment [10] it was 0%; in [11] it was 3%; in [12], 0%. In addition, the results for the inhibition in experiment [13] and in experiment [14] were 9% and 1%, respectively.

As for `c1ccc(Sc2[nH]cnc3nccc2-3)cc1`, the inhibition in experiment [1] stood at 0%; in experiment [2], 0%; in [3], 56%; in experiment [4], 41%; in experiment [5], 23%; in [6], 0%. Further, the inhibition in [7] is 6%; in [8], 11%; in experiment [9] it was 0%; in [10] it was 0%; in [11], 4%; in experiment [12] it was 56%. Further, the inhibition in experiment [13] came to 22%; in experiment [14], 36%.

For the compound `Fc1ccc(Cc2[nH]cnc3ncnc2-3)cc1`, the inhibition in [1] turned out to be 0%; in [2], 3%; in [3] it was 1%; in [4], 0%; in experiment [5] it was 0%; in experiment [6], 0%. Moreover, the inhibition turned out to be 8% in experiment [7]; 2% in [8]; 0% in experiment [9]; 0% in experiment [10]; 0% in experiment [11]; 0% in [12]. The inhibition worked out at 0% in experiment [13] and 2% in experiment [14].

In the case of `Nc1ncnc2c1ncn2Cc1ccc(F)cc1`, the inhibition in [1] was determined as 9%; in experiment [2], 0%; in experiment [3], 8%; in experiment [4], 7%; in experiment [5], 16%; in experiment [6], 0%. The inhibition in experiment [7] came to 9%; in experiment [8], 5%; in [9], 0%; in [10], 0%; in experiment [11] it was 0%; in experiment [12], 22%. For the same compound, the values for the inhibition in [13] and in [14] were 16% and 0%, respectively.

Regarding `Cn1c(-c2ccccc2)nc2c(-c3ccc(F)cc3)ncnc21`, the inhibition was 12% in [1]; 31% in [2]; 23% in experiment [3]; 5% in [4]; 17% in experiment [5]; 0% in experiment [6]. The inhibition in experiment [7] was 5%; in experiment [8], 26%; in [9], 2%; in [10], 8%; in [11], 1%; in experiment [12], 17%. Moreover, the inhibition in [13] amounted to 24%; in experiment [14] it was 0%.

With `Cn1cnc2c(Sc3ccccc3)ncnc21`, the inhibition in experiment [1] came to 7%; in experiment [2], 0%; in experiment [3] it was 17%; in experiment [4] it was 3%; in experiment [5], 13%; in experiment [6], 0%. Further, the inhibition was determined as 8% in [7]; 3% in experiment [8]; 3% in [9]; 6% in experiment [10]; 12% in experiment [11]; 6% in experiment [12]. The inhibition in [13] came out at 10%; in experiment [14], 6%.

As to `c1ccc(Oc2ncnc3[nH]cnc23)cc1`, the inhibition came to 0% in experiment [1]; 0% in [2]; 12% in experiment [3]; 1% in [4]; 8% in [5]; 11% in experiment [6]. The inhibition amounted to 0% in [7]; 0% in experiment [8]; 1% in experiment [9]; 1% in [10]; 6% in experiment [11]; 11% in [12]. Moreover, the inhibition in experiment [13] was 3%; in experiment [14] it was 16%.

`c1ccc(-[n+]2c[nH]c3ncncc32)cc1`: the inhibition was determined as 3% in [1]; 0% in [2]; 0% in experiment [3]; 0% in experiment [4]; 4% in [5]; 0% in experiment [6]. The inhibition stood at 0% in [7]; 4% in experiment [8]; 0% in [9]; 0% in [10]; 0% in experiment [11]; 2% in experiment [12]. The inhibition in experiment [13] and in experiment [14] was 0% throughout.

For the compound `Cn1cnc2c(SCc3ccccc3)ncnc21`, the inhibition was 5% in [1]; 4% in [2]; 22% in experiment [3]; 6% in experiment [4]; 13% in experiment [5]; 0% in experiment [6]. The inhibition in [7] came out at 0%; in [8], 10%; in experiment [9] it was 1%; in experiment [10], 7%; in experiment [11] it was 0%; in experiment [12], 6%. The inhibition in experiment [13] came out at 12%; in [14], 1%.

As to `Fc1ccc(Cn2cnc3c(Sc4ccccc4)ncnc32)cc1`, the inhibition was found to be 0% in [1]; 13% in experiment [2]; 67% in experiment [3]; 1% in [4]; 0% in experiment [5]; 0% in experiment [6]. For the same compound, the inhibition turned out to be 0% in [7]; 0% in experiment [8]; 0% in experiment [9]; 0% in experiment [10]; 0% in [11]; 12% in [12]. Also, the inhibition in [13] worked out at 0%; in [14] it was 2%.
